Publication PMC7237957 (European Heart Journal Cardiovascular Imaging, 2019)
Where two headings read alike, the source gives them in different places.

Key:
Format in all cases: binding
human thrombus = biological target: T1, human thrombus (Homo sapiens, UniProt P00488); assay: Autoradiography of ex vivo human thrombus sections with blocking; conditions: human explanted thrombus sections; 5 μM co-incubated
T1 sequence (P00488 39-732 limits assumed): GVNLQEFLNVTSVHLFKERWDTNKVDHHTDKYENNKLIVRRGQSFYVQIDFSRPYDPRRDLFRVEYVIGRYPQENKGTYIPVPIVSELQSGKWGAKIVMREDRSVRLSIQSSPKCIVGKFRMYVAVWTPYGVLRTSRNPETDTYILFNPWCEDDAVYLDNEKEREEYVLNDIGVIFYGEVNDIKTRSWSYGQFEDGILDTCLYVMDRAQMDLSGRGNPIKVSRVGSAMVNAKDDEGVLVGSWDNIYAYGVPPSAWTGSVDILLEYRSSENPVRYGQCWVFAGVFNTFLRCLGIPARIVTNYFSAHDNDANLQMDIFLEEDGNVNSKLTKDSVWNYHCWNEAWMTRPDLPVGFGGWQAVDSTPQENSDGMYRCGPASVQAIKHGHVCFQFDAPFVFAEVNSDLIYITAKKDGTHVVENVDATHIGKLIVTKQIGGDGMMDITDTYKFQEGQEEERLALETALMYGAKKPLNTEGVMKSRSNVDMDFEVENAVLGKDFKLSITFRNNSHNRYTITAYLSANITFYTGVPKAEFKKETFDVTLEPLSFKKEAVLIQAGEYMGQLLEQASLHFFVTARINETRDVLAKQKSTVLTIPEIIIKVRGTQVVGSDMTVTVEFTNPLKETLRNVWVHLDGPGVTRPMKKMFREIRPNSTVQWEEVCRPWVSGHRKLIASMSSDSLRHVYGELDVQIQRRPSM
In short: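 Paraffin-embedded cross-sections of ex vivo human thrombi (n = 3) were de-paraffinised, rehydrated and incubated 2 h at 37°C with 18F-tracer alone or co-incubated with unlabelled tracer, scrambled peptide or iodoacetamide (each 5 μM), in quadruplicate. Slides were washed twice in phosphate buffer, air-dried and exposed to a phosphor screen. Equal ROIs gave greyscale pixel intensity; %SB = tracer-only minus inhibitor-section activity.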

rodent carotid thrombus = biological target: T2, rodent carotid thrombus (Rattus norvegicus, UniProt O08619); conditions: rodent explanted thrombus sections; 5 μM co-incubated
T2 sequence (O08619 39-732 limits assumed): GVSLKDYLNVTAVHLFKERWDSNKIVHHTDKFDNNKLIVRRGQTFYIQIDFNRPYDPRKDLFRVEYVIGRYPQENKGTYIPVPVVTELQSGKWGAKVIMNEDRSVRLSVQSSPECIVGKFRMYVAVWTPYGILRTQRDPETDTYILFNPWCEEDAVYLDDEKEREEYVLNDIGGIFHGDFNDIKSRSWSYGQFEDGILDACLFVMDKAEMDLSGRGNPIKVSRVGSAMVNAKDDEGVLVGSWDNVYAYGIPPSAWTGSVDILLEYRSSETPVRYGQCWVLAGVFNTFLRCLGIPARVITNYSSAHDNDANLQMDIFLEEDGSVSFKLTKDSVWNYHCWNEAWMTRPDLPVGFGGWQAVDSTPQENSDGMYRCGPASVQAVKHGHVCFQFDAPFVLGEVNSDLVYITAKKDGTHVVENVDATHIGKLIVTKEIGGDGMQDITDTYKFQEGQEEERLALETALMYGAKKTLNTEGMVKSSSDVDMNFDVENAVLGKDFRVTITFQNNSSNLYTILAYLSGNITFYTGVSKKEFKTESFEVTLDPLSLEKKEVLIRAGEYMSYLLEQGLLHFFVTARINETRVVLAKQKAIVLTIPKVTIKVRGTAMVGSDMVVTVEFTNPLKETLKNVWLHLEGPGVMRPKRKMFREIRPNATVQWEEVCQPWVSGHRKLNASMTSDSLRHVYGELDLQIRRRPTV
In short: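 Thrombosed left common carotid (ferric chloride model) was harvested from one rat after sacrifice. Sections were de-paraffinised, rehydrated and incubated 2 h at 37°C with 18F-tracer alone or with 5 μM unlabelled tracer, scrambled peptide or iodoacetamide. They were then washed, dried and exposed to a phosphor screen. Greyscale intensity was read in equal ROIs; %SB = tracer-only minus inhibitor sections.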

Factor XIIIa = biological target: T3, Factor XIIIa (Homo sapiens, UniProt P00488); conditions: co-infusion of iodoacetamide 10 mg/mL, n = 10
T3 sequence (P00488 39-732 limits assumed): T1 sequence (P00488 39-732 limits assumed)
In short: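 Native blood from healthy male volunteers was pumped at 10 mL/min for 5 min through three 37°C chambers over porcine aortic strips (intima removed), at 212 s−1 (low shear) or 1690 s−1 (high shear), then flushed with saline. Tracer was infused at 4.6 ± 0.5 MBq/mL, or 5.5 ± 0.9 MBq/mL with 10 mg/mL iodoacetamide. Strips were scanned by NanoPET/CT; equal thrombus VOIs (kBq/mL) were divided by infused MBq.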

SMILES: NC(=O)CI [iodoacetamide, Iodoacetamide]
- Effect on 18F-ENC2015 uptake (autoradiography) (human thrombus): no effect
- Effect on 18F-ENC2015 uptake (autoradiography) (rodent carotid thrombus): no effect
- Reduction of 18F-ENC2015 thrombus binding (Factor XIIIa; high shear thrombi): 87%
- Reduction of 18F-ENC2015 thrombus binding (Factor XIIIa; low shear thrombi): 88%
